From ChEMBL document CHEMBL1121916, “Structure-activity relationships in dihydropteroate synthase inhibition by sulfanilamides. Comparison with the antibacterial activity” (J Med Chem, 1981)

Key:
[1] = Inhibition of Escherichia coli (K12J53) Dihydopteroate synthase.
Outline: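 Ammonium sulfate fraction (30–70%) from alumina-disrupted E. coli K12J53 grown on brain-heart infusion agar at 37 °C; it contains both pyrophosphokinase and synthase. Read-out was [14C]dihydropteroate. The 50% inhibitory concentration came from 1/dpm vs. concentration plots, divided by p-aminobenzoate concentration (EII50).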

Escherichia coli = test: In vitro inhibition of Escherichia coli (K12J53) growth.
[2] = PKa value was measured; assay type: physicochemical

Structure (SMILES)	EII50 [1]	GII50 (Escherichia coli)	pKa [2]
CN(c1ncccn1)S(=O)(=O)c1ccc(N)cc1	9.2	10000	
CC(=O)NS(=O)(=O)c1ccc(N)cc1 [SULFACETAMIDE]	4.44		5.38
Nc1ccc(S(=O)(=O)Nc2ncccn2)cc1	2.56		
COc1cc(NS(=O)(=O)c2ccc(N)cc2)nc(OC)n1 [SULFADIMETHOXINE]	0.85		5.98
Cn1cccc/c1=N/S(=O)(=O)c1ccc(N)cc1	8	30000	
CNS(=O)(=O)c1ccc(N)cc1	32.4	60000	10.8
NC(=O)NS(=O)(=O)c1ccc(N)cc1 [SULFACARBAMIDE]	8.4		5.42
Cc1cc(C)n(C)/c(=N/S(=O)(=O)c2ccc(N)cc2)n1	26	52000	
Nc1ccc(S(=O)(=O)NC(=O)c2ccccc2)cc1 [SULFABENZAMIDE]	5.2		4.57
CN(c1ccccn1)S(=O)(=O)c1ccc(N)cc1	30	40000	
Nc1ccc(S(N)(=O)=O)cc1	25		
Cc1cc(C)nc(N(C)S(=O)(=O)c2ccc(N)cc2)n1	10.8		
Cc1cc(C)nc(NS(=O)(=O)c2ccc(N)cc2)n1 [SULFAMETHAZINE]	1.92		7.51
Cc1nnc(NS(=O)(=O)c2ccc(N)cc2)s1 [SULFAMETHIZOLE]	0.4		5.22
Cn1ccs/c1=N\S(=O)(=O)c1ccc(N)cc1	13.4	> 10000	
N=C(N)NS(=O)(=O)c1ccc(N)cc1	10.2		
CN(C)S(=O)(=O)c1ccc(N)cc1	82	> 35000	
N#CNS(=O)(=O)c1ccc(N)cc1	8	> 50000	2.92
Nc1ccc(S(=O)(=O)Nc2ccccn2)cc1 [SULFAPYRIDINE]	4.2		8.56
CN(c1nccs1)S(=O)(=O)c1ccc(N)cc1	35.4	> 10000	
Nc1ccc(S(=O)(=O)Nc2nccs2)cc1 [SULFATHIAZOLE]	0.9		7.23
Cn1cccn/c1=N\S(=O)(=O)c1ccc(N)cc1	31.2	> 100000	
